Reference: ChEMBL document CHEMBL1138555, “N-acylated and N,N'-diacylated imidazolidine-2-thione derivatives and N,N'-diacylated tetrahydropyrimidine-2(1H)-thione analogues: synthesis and antiproliferative activity” (Eur J Med Chem, 2009)

The compounds below were run on HCT-15 (assay: Growth inhibition of human HCT15 cells after 48 hrs by sulforhodamine B assay). Settings: HCT-15, 48 h.
Type: functional
Summary of the method: (§1)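 NCI screen panel. Five 10-fold concentrations from 10^-4 to 10^-8 M. Exposure for the last 48 h of a 72 h incubation. Growth estimated by sulforhodamine B protein assay. GI50 is the concentration giving 50% growth inhibition. Where that level was not reached or was exceeded, the value is given as above or below the highest or lowest concentration tested.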

Row | SMILES | GI50 [µM]
1 | N#CC(C#N)=CN1CCN(C(=O)c2ccccc2)C1=S | 36.4

These compounds were tested on EKVX (assay: Growth inhibition of human EKVX cells after 48 hrs by sulforhodamine B assay). Settings: not given.
Type: functional
Summary of the method: as §1

Row | SMILES | GI50 [µM]
2 | N#CC(C#N)=CN1CCN(C(=O)c2ccccc2)C1=S | 3.5

These compounds were tested on CAKI-1 (assay: Growth inhibition of human Caki1 cells after 48 hrs by sulforhodamine B assay). Settings: CAKI-1, 48 h.
Type: functional
Summary of the method: as §1

Row | SMILES | GI50 [µM]
3 | N#CC(C#N)=CN1CCN(C(=O)c2ccccc2)C1=S | 28.7

Each compound was assayed on PC-3 (assay: Growth inhibition of human PC3 cells after 48 hrs by sulforhodamine B assay). Settings: PC-3, 48 h.
Type: functional
Summary of the method: as §1

Row | SMILES | GI50 [µM]
4 | N#CC(C#N)=CN1CCN(C(=O)c2ccccc2)C1=S | 60

The compounds below were run on U-251 (assay: Growth inhibition of human U251 cells after 48 hrs by sulforhodamine B assay). Settings: U-251, 48 h.
Type: functional
Summary of the method: (§2)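 NCI in vitro panel screen. Compounds tested at five 10-fold dilutions, 10^-4 to 10^-8 M. Cells in 96-well plates were exposed for the last 48 h of a 72 h incubation. Viability/growth was read by sulforhodamine B protein assay. GI50 is the concentration giving 50% growth inhibition. Values beyond the tested range are reported as greater or less than the maximum or minimum concentration.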

Row | SMILES | GI50 [µM]
5 | N#CC(C#N)=CN1CCN(C(=O)c2ccccc2)C1=S | 38.2

Each compound was assayed on HCT-116 (assay: Growth inhibition of human HCT116 cells after 48 hrs by sulforhodamine B assay). Settings: HCT-116, 48 h.
Type: functional
Summary of the method: as §1

Row | SMILES | GI50 [µM]
6 | N#CC(C#N)=CN1CCN(C(=O)c2ccccc2)C1=S | 34

The compounds below were run on NCI-H522 (assay: Growth inhibition of human NCI-H522 cells after 48 hrs by sulforhodamine B assay). Settings: NCI-H522, 48 h.
Type: functional
Summary of the method: as §1

Row | SMILES | GI50 [µM]
7 | N#CC(C#N)=CN1CCN(C(=O)c2ccccc2)C1=S | 15.9

The compounds below were run on BT-549 (assay: Growth inhibition of human BT549 cells after 48 hrs by sulforhodamine B assay). Settings: BT-549, 48 h.
Type: functional
Summary of the method: as §1

Row | SMILES | GI50 [µM]
8 | N#CC(C#N)=CN1CCN(C(=O)c2ccccc2)C1=S | 22.8

What follows are compounds tested on OVCAR-4 (assay: Growth inhibition of human OVCAR4 cells after 48 hrs by sulforhodamine B assay). Settings: OVCAR-4, 48 h.
Type: functional
Summary of the method: as §1

Row | SMILES | GI50 [µM]
9 | N#CC(C#N)=CN1CCN(C(=O)c2ccccc2)C1=S | 59.3

What follows are compounds tested on NCI-H460 (assay: Growth inhibition of human NCI-H460 cells after 48 hrs by sulforhodamine B assay). Settings: NCI-H460, 48 h.
Type: functional
Summary of the method: as §1

Row | SMILES | GI50 [µM]
10 | N#CC(C#N)=CN1CCN(C(=O)c2ccccc2)C1=S | 20

What follows are compounds tested on TK-10 (assay: Growth inhibition of human TK10 cells after 48 hrs by sulforhodamine B assay). Settings: TK-10, 48 h.
Type: functional
Summary of the method: as §2

Row | SMILES | GI50 [µM]
11 | N#CC(C#N)=CN1CCN(C(=O)c2ccccc2)C1=S | 23.3

These compounds were tested on K562 (assay: Growth inhibition of human K562 cells after 48 hrs by sulforhodamine B assay). Settings: K562, 48 h.
Type: functional
Summary of the method: as §1

Row | SMILES | GI50 [µM]
12 | N#CC(C#N)=CN1CCN(C(=O)c2ccccc2)C1=S | 79.5

These compounds were tested on SF-268 (assay: Growth inhibition of human SF268 cells after 48 hrs by sulforhodamine B assay). Settings: SF-268, 48 h.
Type: functional
Summary of the method: as §1

Row | SMILES | GI50 [µM]
13 | N#CC(C#N)=CN1CCN(C(=O)c2ccccc2)C1=S | 21.3

These compounds were tested on MOLT-4 (assay: Growth inhibition of human MOLT4 cells after 48 hrs by sulforhodamine B assay). Settings: MOLT-4, 48 h.
Type: functional
Summary of the method: as §1

Row | SMILES | GI50 [µM]
14 | N#CC(C#N)=CN1CCN(C(=O)c2ccccc2)C1=S | 39.2

Each compound was assayed on A549 (assay: Growth inhibition of human A549 cells after 48 hrs by sulforhodamine B assay). Settings: A549, 48 h.
Type: functional
Summary of the method: as §1

Row | SMILES | GI50 [µM]
15 | N#CC(C#N)=CN1CCN(C(=O)c2ccccc2)C1=S | 37.1

Each compound was assayed on RXF 393 (assay: Growth inhibition of human RXF393 cells after 48 hrs by sulforhodamine B assay). Settings: RXF 393, 48 h.
Type: functional
Summary of the method: as §1

Row | SMILES | GI50 [µM]
16 | N#CC(C#N)=CN1CCN(C(=O)c2ccccc2)C1=S | 22.7

What follows are compounds tested on SK-MEL-5 (assay: Growth inhibition of human SK-MEL-5 cells after 48 hrs by sulforhodamine B assay). Settings: SK-MEL-5, 48 h.
Type: functional
Summary of the method: as §1

Row | SMILES | GI50 [µM]
17 | N#CC(C#N)=CN1CCN(C(=O)c2ccccc2)C1=S | 23.3

Each compound was assayed on SF-295 (assay: Growth inhibition of human SF295 cells after 48 hrs by sulforhodamine B assay). Settings: SF-295, 48 h.
Type: functional
Summary of the method: as §1

Row | SMILES | GI50 [µM]
18 | N#CC(C#N)=CN1CCN(C(=O)c2ccccc2)C1=S | 46.2

The compounds below were run on OVCAR-3 (assay: Growth inhibition of human OVCAR-3 cells after 48 hrs by sulforhodamine B assay). Settings: OVCAR-3, 48 h.
Type: functional
Summary of the method: as §1

Row | SMILES | GI50 [µM]
19 | N#CC(C#N)=CN1CCN(C(=O)c2ccccc2)C1=S | 36.4

What follows are compounds tested on SK-MEL-2 (assay: Growth inhibition of human SK-MEL-2 cells after 48 hrs by sulforhodamine B assay). Settings: SK-MEL-2, 48 h.
Type: functional
Summary of the method: as §1

Row | SMILES | GI50 [µM]
20 | N#CC(C#N)=CN1CCN(C(=O)c2ccccc2)C1=S | 18.4

The compounds below were run on MT4 (assay: Antiproliferative activity against human MT4 cells assessed as reduction of growth by MTT assay). Settings: not given.
Type: functional, cell-based
Summary of the method: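 MT-4 lymphoblastoid T cells (ATCC) in RPMI 1640 with 10% FCS, penicillin/streptomycin, checked for mycoplasma. 1 × 10⁴ mock-infected cells per well with serial dilutions from a 100 mM DMSO stock. Incubated 4 days at 37 °C, viable cells counted by MTT. IC50 versus untreated controls by linear regression. Mean of three separate experiments.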

Row | SMILES | IC50 [µM]
21 | N#CC(C#N)=CN1CCN(C(=O)c2ccccc2)C1=S | 11

What follows are compounds tested on NCI-H322M (assay: Growth inhibition of human NCI-H322M cells after 48 hrs by sulforhodamine B assay). Settings: not given.
Type: functional
Summary of the method: as §1

Row | SMILES | GI50 [µM]
22 | N#CC(C#N)=CN1CCN(C(=O)c2ccccc2)C1=S | 33.4

These compounds were tested on HT-29 (assay: Growth inhibition of human HT-29 cells after 48 hrs by sulforhodamine B assay). Settings: HT-29, 48 h.
Type: functional
Summary of the method: as §1

Row | SMILES | GI50 [µM]
23 | N#CC(C#N)=CN1CCN(C(=O)c2ccccc2)C1=S | 42

The compounds below were run on SN12C (assay: Growth inhibition of human SN12C cells after 48 hrs by sulforhodamine B assay). Settings: not given.
Type: functional
Summary of the method: as §2

Row | SMILES | GI50 [µM]
24 | N#CC(C#N)=CN1CCN(C(=O)c2ccccc2)C1=S | 24.6
